Measurements as given in publication PMC6976987 (Molecular Genetics and Metabolism Reports, 2020).
Marks after values point to notes of the source that are not given here.

Assays:
Safety assessments [1] = assay type: in vivo, human
Procedure, shortened: (§1)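 Open-label study in healthy adults. Safety was monitored after a single dose (Day 1), during multiple doses alone (Days 2–8), and during co-dosing (Days 9–15 with the CYP3A/P-gp inhibitor; Days 9–18 with the CYP2D6 inhibitor). Measures: treatment-emergent AEs, clinical labs, vital signs, physical exams, 12-lead ECG, 12 h continuous telemetry. An AE counted as treatment-related if possibly, probably or definitely related to study drug.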

Safety assessments [2] = assay type: in vivo, human; remark: listed apart in the source
Procedure, shortened: as §1

Safety assessments [3] = assay type: in vivo, human; remark: listed apart in the source
[4] = Eliglustat alone, pharmacokinetics across all three studies; assay type: in vivo, human
Procedure, shortened: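 Test compound given orally to healthy adults as a single dose, then BID. Terminal half-life comes from single-dose plasma profiles by non-compartmental analysis. Plasma was protein-precipitated with acetonitrile containing a 13C internal standard, solid-phase extracted and measured by LC-MS/MS. Steady state was judged by graphical examination of pre-dose (trough) concentrations during repeated dosing.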

[5] = test system: glucosylceramide synthase; details: read-out: in vitro IC50; inhibitor of glucosylceramide synthase; cited from earlier work
[6] = following a single dose of eliglustat, Day 1, N = 36
[7] = multiple-dose eliglustat alone, Days 2 to 8, N = 36
[8] = paroxetine study (N = 36), whole study
[9] = concomitant dosing of eliglustat with ketoconazole, Days 9 to 15, N = 33
[10] = ketoconazole study (N = 36), whole study
[11] = multiple-dose eliglustat period, Days 2 to 8, N = 34
[12] = rifampin study (N = 25), whole study
[13] = rifampin study (N = 25), road traffic accident, unrelated to eliglustat or rifampin

- half-life ([4]; human, plasma, oral): 4.2 to 5.11 h
- time to steady-state ([4]; repeated doses of eliglustat, graphical examination of Ctrough values): approximately 4 days
SMILES: CCCCCCCC(=O)N[C@H](CN1CCCC1)[C@H](O)c1ccc2c(c1)OCCO2 [eliglustat]
- subjects reporting AEs related to eliglustat (Safety assessments [1]; concomitant dosing with paroxetine, N = 35): 65.7%
- subjects reporting AEs possibly related to both eliglustat and paroxetine (Safety assessments [1]; concomitant dosing, N = 35): 65.7%
- subjects reporting treatment-related AEs (Safety assessments [1]; [6]): 5.6%
- subjects with moderate gastritis (Safety assessments [1]; following multiple-dose eliglustat): 5.6%
- subjects who discontinued treatment due to AEs (Safety assessments [1]; gastritis (eliglustat alone), dizziness and nausea, nausea and panic attack (concomitant dosing)): 8.3%
- subjects with moderate treatment-related headache (Safety assessments [1]; multiple-dose eliglustat): 2.8%
- number of AEs (Safety assessments [1]; [7]): 31 events
- subjects with AEs (Safety assessments [1]; [7]): 41.7%
- subjects reporting treatment-related AEs (Safety assessments [1]; multiple-dose eliglustat, Days 2 to 8, N = 36): 27.8%
- Any adverse event (AE), number of events (Safety assessments [1]; [8]): 233 N
- Any adverse event (AE), number of subjects (Safety assessments [1]; [8]): 33 (91.7%) N (%)
- Any treatment-related AE, number of events (Safety assessments [1]; [8]): 155 N
- Any treatment-related AE, number of subjects (Safety assessments [1]; [8]): 26 (72.2%) N (%)
- Discontinuations due to AE, number of events (Safety assessments [1]; [8]): 5 N
- Discontinuations due to AE, number of subjects (Safety assessments [1]; [8]): 3 (8.3%) N (%)
- Serious AEs, number of events (Safety assessments [1]; [8]): 0 N
- Serious AEs, number of subjects (Safety assessments [1]; [8]): 0 (0.0%) N (%)
- Severe AEs, number of events (Safety assessments [1]; [8]): 0 N
- Severe AEs, number of subjects (Safety assessments [1]; [8]): 0 (0.0%) N (%)
- tolerability (Safety assessments [2]; administered alone and with ketoconazole): well tolerated
- subjects with dysmenorrhea of moderate intensity (Safety assessments [2]; concomitant dosing of eliglustat with ketoconazole): 3.0%
- number of AEs (Safety assessments [2]; [9]): 33 AEs
- subjects with AEs (Safety assessments [2]; [9]): 48.5%
- subjects reporting AEs related to eliglustat (Safety assessments [2]; concomitant dosing with ketoconazole, N = 33): 36.4%
- subjects reporting AEs possibly related to both eliglustat and ketoconazole (Safety assessments [2]; concomitant dosing, N = 33): 33.3%
- subjects reporting treatment-related AEs (Safety assessments [2]; [6]): 5.6%
- QTcF interval prolongation (Safety assessments [2]; ketoconazole study): no clinically significant prolongations of QTcF interval
- Any adverse event (AE), number of events (Safety assessments [2]; [10]): 58 N
- Any adverse event (AE), number of subjects (Safety assessments [2]; [10]): 20 (55.6%) N (%)
- Any treatment-related AE, number of events (Safety assessments [2]; [10]): 45 N
- Any treatment-related AE, number of subjects (Safety assessments [2]; [10]): 15 (41.7%) N (%)
- Discontinuations due to AE, number of events (Safety assessments [2]; [10]): 0 N
- Discontinuations due to AE, number of subjects (Safety assessments [2]; [10]): 0 (0.0%) N (%)
- Serious AEs, number of events (Safety assessments [2]; [10]): 0 N
- Serious AEs, number of subjects (Safety assessments [2]; [10]): 0 (0.0%) N (%)
- Severe AEs, number of events (Safety assessments [2]; [10]): 0 N
- Severe AEs, number of subjects (Safety assessments [2]; [10]): 0 (0.0%) N (%)
- subjects with dysmenorrhea of moderate intensity (Safety assessments [2]; multiple-dose eliglustat): 2.9%
- number of AEs (Safety assessments [2]; [11]): 21 AEs
- subjects with AEs (Safety assessments [2]; [11]): 32.4%
- subjects reporting treatment-related AEs (Safety assessments [2]; multiple-dose eliglustat, N = 34): 23.5%
- subjects with headache of moderate intensity (Safety assessments [2]; multiple-dose eliglustat, possibly related to eliglustat, unlikely related to ketoconazole): 2.9%
- tolerability (Safety assessments [3]; administered alone and with rifampin): well tolerated
- subjects with moderate dizziness (Safety assessments [3]; after completing multiple doses of eliglustat alone): 4.0%
- subjects reporting an AE related to eliglustat (Safety assessments [3]; concomitant dosing with IV rifampin, Day 12, N = 25): 4.0%
- subjects reporting AEs related to eliglustat (Safety assessments [3]; concomitant dosing with oral rifampin, Days 13 to 17, N = 24): 8.3%
- subjects with moderate nausea, vomiting, and retching (Safety assessments [3]; during the multiple doses of eliglustat alone): 4.0%
- subjects reporting treatment-related AEs (Safety assessments [3]; following treatment with eliglustat alone, N = 25): 20.0%
- Any adverse event (AE), number of events (Safety assessments [3]; [12]): 65 N
- Any adverse event (AE), number of subjects (Safety assessments [3]; [12]): 17 (68.0%) N (%)
- Any treatment-related AE, number of events (Safety assessments [3]; [12]): 39 N
- Any treatment-related AE, number of subjects (Safety assessments [3]; [12]): 11 (44.0%) N (%)
- Discontinuations due to AE, number of events (Safety assessments [3]; [13]): 1 ^a N
- Discontinuations due to AE, number of subjects (Safety assessments [3]; [13]): 1 (4%) N (%)
- Serious AEs, number of events (Safety assessments [3]; [13]): 1 ^a N
- Serious AEs, number of subjects (Safety assessments [3]; [13]): 1 (4%) N (%)
- Severe AEs, number of events (Safety assessments [3]; [13]): 1 ^a N
- Severe AEs, number of subjects (Safety assessments [3]; [13]): 1 (4%) N (%)
- subjects reporting moderate AEs that were treatment-related (Safety assessments [3]; rifampin study overall): 12.0%
- IC50 [5]: 24 nM
